Shown are actives, neighbours in structure and some others; about 1.7% of the full set was active somewhere.
LMPTP block: blocks human LMPTP phosphatase; recombinant LMPTP-A, OMFP fluorogenic substrate, fluorescence intensity; 360,000 compounds, 0.22% hits; P24666; inhibition, % at 20 µM;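 active = compounds that cut the enzyme signal by at least half of the control window in the single-dose screen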
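Test system: LMPTP-A phosphatase enzyme. Amount: LMPTP-A at 0.625 nM final in the reaction. Reagent: OMFP substrate, 400 µM final. Times: 50 min at room temperature. Signal: endpoint fluorescence intensity from OMFP dephosphorylation. Read-out basis: % inhibition. Benchmarks: no-enzyme and uninhibited controls.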
STEP block: blocks human striatal-enriched tyrosine phosphatase; P54829; recombinant STEP, OMFP fluorogenic substrate, fluorescence; inhibition, % at 20 µM; 360,000 compounds, 0.25% hits; AID 588621;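 active = inhibition at 20 µM, scaled per plate between control wells, above about 37%, limit read from the data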
Target sequence (P54829 whole entry, looked up): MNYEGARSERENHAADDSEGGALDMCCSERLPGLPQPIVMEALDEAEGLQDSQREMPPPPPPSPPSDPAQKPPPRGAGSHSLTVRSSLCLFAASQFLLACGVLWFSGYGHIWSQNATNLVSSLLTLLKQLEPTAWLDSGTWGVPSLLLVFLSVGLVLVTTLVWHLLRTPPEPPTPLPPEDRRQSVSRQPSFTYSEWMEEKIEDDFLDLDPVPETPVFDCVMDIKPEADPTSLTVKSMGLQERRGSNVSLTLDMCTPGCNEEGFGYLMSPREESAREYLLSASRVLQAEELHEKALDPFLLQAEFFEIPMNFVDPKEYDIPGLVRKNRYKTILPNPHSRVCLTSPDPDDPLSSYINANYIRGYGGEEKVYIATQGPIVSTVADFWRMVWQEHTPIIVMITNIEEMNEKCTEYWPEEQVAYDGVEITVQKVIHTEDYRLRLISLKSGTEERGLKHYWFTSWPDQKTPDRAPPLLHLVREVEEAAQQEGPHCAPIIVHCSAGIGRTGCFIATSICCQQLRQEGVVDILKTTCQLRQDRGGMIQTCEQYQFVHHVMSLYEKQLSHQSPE
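System: isolated STEP enzyme; schedule: 20 min enzyme reaction at room temperature, protected from light; medium: Bis-Tris buffer pH 6.0, 2.5 mM DTT, 0.005% Tween 20; signal: fluorescence, 480/540 nm; dosing: single compound dose of 20 µM, 1% DMSO final; also added: OMFP substrate, 25 µM final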
SUMO1-SIM PPI: modulators of human SUMO1-mediated protein-protein interactions; P63165; SUMO1 binding to a labelled peptide, TR-FRET, 1 h; inhibition, % at 20 µM; 360,000 compounds, 0.33% hits; AID 602429; in the data active = inhibition above about 37%
Target sequence (P63165 whole entry, looked up): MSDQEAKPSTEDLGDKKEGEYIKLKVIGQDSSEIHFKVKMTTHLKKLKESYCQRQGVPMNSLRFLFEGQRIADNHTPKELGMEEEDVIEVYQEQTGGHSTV
CASP6 VEID inh: caspase-6 (human) enzyme inhibition | AID 686996 | purified caspase-6, Z-VEID-R110 cleavage fluorescence | 350,000 compounds, 0.53% hits | inhibition, % at 12.5 µM;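 active = mean inhibition across replicates at least about 35%, with every replicate also reaching that limit, limit read from the data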
DNMT1 block: DNMT1 (human) enzyme inhibition. P26358. DNMT1 molecular beacon, Hinp1I cleavage, fluorescence. inhibition (reported as % activation of signal), % at 10 µM. 360,000 compounds, 0.83% hits. AID 588458; in the data active = inhibition above about 50%
Scp-1 inhibitor: Scp-1 (human) phosphatase inhibition; Q9GZU7; Recombinant Scp1, phosphopeptide, malachite green phosphate absorbance; inhibition, % at 20 µM; 340,000 compounds, 0.88% hits; AID 493091;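 active = inhibition above about 50% at 20 µM, limit read from the data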
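Test system: SCP-1 phosphatase catalytic domain, residues 76-261; measured by: colorimetric phosphate reagent with accelerator and stabiliser, absorbance at 630 nm; timing: enzyme reaction 45 min at room temperature, colour 5 min, stabilisation 30 min; also added: Phosphorylated 17-residue peptide substrate; compound dosing: one concentration, 20 µM, with 1.0% DMSO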
Scp-1 conf: confirmation of human Scp-1 phosphatase inhibitors; shares compounds with Scp-1 inhibitor; recombinant SCP-1 catalytic domain, phosphate release, malachite green absorbance; inhibition, % at 20 µM; 2,500 compounds, 61% hits; AID 540281
MG interference: interferes with malachite green readout, flagging false Scp-1 hits | shares compounds with Scp-1 inhibitor | Colorimetric interference counterscreen, malachite green absorbance 630 nm | apparent inhibition (interference), % at 20 µM | 2,500 tested, under 10 active;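 note: compounds added after enzyme reaction finished so only phosphate colour detection is probed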
Scp-1 Tm shift: Scp-1 (human) binding by thermal shift; Recombinant SCP1, Sypro Orange thermal shift Tm; AID 540329; thermal shift relative to vanadate control, % at 40 µM; 1,500 compounds, 25% hits; shares compounds with Scp-1 inhibitor;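 active = substances whose mean melting-temperature shift, as a percentage of the reference inhibitor's shift, reaches about 5.3%, limit read from the data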
Each line names hits and unclear results; the compound was inactive in the other large screens (follow-up assays come after a bar, where shown).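 Rule for the calls, unless noted: active = inhibition of at least 30% at 20 µM; inactive = the rest.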

Cc1ccc(C)c(NC(=O)C(CC(=O)O)C2CCCO2)c1 (stereo unspecified)	none
COc1ccc(OC)c(-c2nc3ccccc3nc2-c2ccccc2)c1	Scp-1 inhibitor 58 | Scp-1 conf inactive | MG interference inactive
Cc1ccc(-n2[nH]c(C)c(/C=N/Nc3ccc([N+](=O)[O-])cc3[N+](=O)[O-])c2=O)cc1	Scp-1 inhibitor 61.0 | Scp-1 conf 79.9 | MG interference inactive | Scp-1 Tm shift 10.9
N#Cc1cc(-c2ccccc2)nc(Oc2ccc(Cl)cc2)n1	none (no result: CASP6 VEID inh)
O=C(COC(=O)c1cc2c(s1)CCCC2)Nc1ccc(Cl)cn1	none
COc1ccc(-c2csc(NC(=O)CN3C(=O)NC4(CCCC4)C3=O)n2)cc1OC	none
CC(=O)C(Cc1ccc(Cl)nc1)Cc1ccc(Cl)nc1	Scp-1 inhibitor 69 | Scp-1 conf inactive | MG interference inactive
CS(=O)(=O)C1=NSC2=NC(=O)/C(=C\c3cccn3-c3ccc(Cl)cc3)C(=N)N21	STEP block 95, Scp-1 inhibitor 83 (no result: CASP6 VEID inh) | Scp-1 conf 79 | MG interference inactive | Scp-1 Tm shift inactive
CCOc1ccc(CCNC(=O)C2CC=CCC2C(=O)OC(C)C)cc1OCC (stereo unspecified)	none (no result: CASP6 VEID inh)
O=C(Cn1c(=O)oc2cc(S(=O)(=O)N3CCCCCC3)ccc21)NC1CCCCCCC1	Scp-1 inhibitor 101 | Scp-1 conf 54 | MG interference inactive | Scp-1 Tm shift inactive
COc1ccc(-c2csc(NC(=S)NC(=O)c3cccs3)n2)cc1Br	none
O=[N+]([O-])c1ccc(O)c(Nc2ncnc3ccc(Br)cc23)c1	Scp-1 inhibitor 75.4 | Scp-1 conf 42.2 | MG interference inactive | Scp-1 Tm shift 13.7
Cc1[nH]c2ccccc2c1C(=O)CNc1nccs1	Scp-1 inhibitor 96.2 (no result: CASP6 VEID inh) | Scp-1 conf inactive | MG interference inactive
CN(O)/C=C1\C(=O)Nc2ccccc21	Scp-1 inhibitor 65 (no result: CASP6 VEID inh) | Scp-1 conf inactive | MG interference inactive
Cn1c(NNC(=O)CCC2CCCCC2)cc(=O)n(C)c1=O	none | Scp-1 conf inactive | MG interference inactive
Cn1c(SCC(=O)O)nc2sc3c(c2c1=O)CCC3	none
O=C(/C=C/c1ccc(Cl)cc1)NC(=S)Nc1ccccc1C(=O)O	Scp-1 inhibitor 58 | Scp-1 conf 67 | MG interference inactive | Scp-1 Tm shift 7.8
C[n+]1cn(CC(O)COCc2ccccc2)c2ccccc21 (stereo unspecified)	Scp-1 inhibitor 71.0 (no result: CASP6 VEID inh) | Scp-1 conf 71.1 | MG interference inactive | Scp-1 Tm shift inactive
CC(C)(C)OC(=O)NCCCCCc1cn(CC(=O)NCCCCCCCCCCC(=O)N2CCN(C(=O)OC(C)(C)C)CC2)nn1	Scp-1 inhibitor 61.3 (no result: CASP6 VEID inh) | Scp-1 conf inactive | MG interference inactive
CCOc1cccc(/C=N/NC(=O)C2CCCC2)c1O	none
CC(=NNC(=O)c1cccs1)c1ccc2c(c1)OCCO2	none
O=C(NCCCO)c1cc([N+](=O)[O-])cc2c1C=Cc1ccccc1O2	CASP6 VEID inh 89, Scp-1 inhibitor 98 | Scp-1 conf inactive | MG interference inactive
NS(=O)(=O)c1ccc(NC(=O)CSc2ncnc3ccccc23)cc1	none
O=C(NC12CC3CC(CC(C3)C1)C2)c1cnccn1	Scp-1 inhibitor 50.5 (no result: CASP6 VEID inh) | Scp-1 conf inactive | MG interference inactive
CCCCNC(=O)c1ccc(CS(=O)(=O)c2cccc(C(F)(F)F)c2)o1	none (no result: CASP6 VEID inh)
O=C(COC(=O)c1ccc(NS(=O)(=O)c2cccs2)cc1)Nc1nc2c(F)c(F)c(F)cc2s1	Scp-1 inhibitor 51 (no result: CASP6 VEID inh) | Scp-1 conf 65 | MG interference inactive | Scp-1 Tm shift 26
Cc1cc(/C=C2\SC(=S)N(Cc3ccco3)C2=O)c(C)n1-c1cccnc1	none (no result: CASP6 VEID inh)
Cc1ccc([C@H]2C(C(=O)O)=C[C@@H](CC3CCCC3)N2S(=O)(=O)c2ccc(C)cc2)cc1	none
O=c1oc2c(-c3ccc([N+](=O)[O-])cc3)cc(O)cc2s1	SUMO1-SIM PPI 67, Scp-1 inhibitor 103 | Scp-1 conf 66 | MG interference inactive | Scp-1 Tm shift 10
C/C(=N\Nc1ccc(Cl)c(C(=O)O)c1)c1ccc[nH]1	Scp-1 inhibitor 73 | Scp-1 conf 59 | MG interference inactive | Scp-1 Tm shift 17
O=C(Nc1ccnc(=O)[nH]1)c1sc2ccccc2c1Cl	Scp-1 inhibitor 98 | Scp-1 conf 67 | MG interference inactive | Scp-1 Tm shift inactive
Cc1cc(C)c(S(C)(=O)=O)c(N(C)NC(=O)c2c(F)cccc2F)n1	Scp-1 inhibitor 68 | Scp-1 conf inactive | MG interference inactive
COc1ccc2c3c([nH]c2c1)[C@H](CO)N(C(=O)C1CC1)CC31CCN(Cc2cccc(F)c2)CC1	none (no result: LMPTP block, STEP block, SUMO1-SIM PPI, DNMT1 block, Scp-1 inhibitor)
CCC(=O)N[C@@H]1C=C[C@H](CC(=O)NCc2ccc(OC)cc2)O[C@@H]1CO	none (no result: LMPTP block, STEP block, SUMO1-SIM PPI, DNMT1 block, Scp-1 inhibitor)
CN1C(=O)N(C)c2cccc3cccc1c23	none
CC(C)C(=O)Nc1ccc(C(=O)N/N=C/c2cc(Br)cc(Br)c2O)cc1	Scp-1 inhibitor 55 | Scp-1 conf inactive | MG interference inactive
CCCC(=O)N1CCc2cc(OC)c(OC)cc2C1COc1ccccc1OC (stereo unspecified)	none (no result: CASP6 VEID inh)
COc1ccc(-c2cc(C(F)(F)F)c(C#N)c(=O)[nH]2)cc1	none
Cc1ccc(CNC(=O)c2cc3c(=O)n4ccccc4nc3n(Cc3ccco3)c2=N)cc1	none
NS(=O)(=O)c1cccc(NC(=O)c2ccc3nc[nH]c3c2)c1	CASP6 VEID inh 53.9, Scp-1 inhibitor 70.0 | Scp-1 conf 66.9 | MG interference inactive | Scp-1 Tm shift inactive
Cc1ccccc1CN(C)C(C)C(=O)NCc1ccccc1 (stereo unspecified)	none
Cc1ccc(-c2nc3cc(NC(=O)C(C)C)ccc3o2)cc1	none (no result: CASP6 VEID inh)
O=C(NCCCc1ccccc1)c1ccc([N+](=O)[O-])cc1Cl	none
CCOc1ccc(NC(=O)Nc2ccc3nsnc3c2)cc1	none
O=C(O)c1ccc(N2C(=O)c3cccc4cccc(c34)C2=O)cc1	none
